pIC50: −log10 of the molar value. The source made the active and inactive calls. No cut-off for these calls is given here.
Assays:
[1] = molecular target: T1, Prostaglandin E synthase (Homo sapiens) (UniProt O14684); assay: Inhibition of mPGES1 in human A549 cells assessed as reduction in IL-1beta induced PGE2 release by measuring residual activity at 10 uM using PGH2 as substrate preincubated for 15 mins followed by substrate addition and measured after 1 min by RP-UV-HPLC analysis relative to control; type: cell-based
T1 sequence (whole entry): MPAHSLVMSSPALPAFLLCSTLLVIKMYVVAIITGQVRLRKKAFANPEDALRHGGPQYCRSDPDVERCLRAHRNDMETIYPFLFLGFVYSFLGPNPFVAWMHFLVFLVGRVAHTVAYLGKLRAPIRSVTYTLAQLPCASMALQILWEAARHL
In short: (§1)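 The enzyme source was microsomes from IL-1β-stimulated A549 cells in a cell-free assay. The read-out was enzymatic conversion of PGH2 (20 μM) to PGE2.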

A549 [2] = assay: Antiproliferative activity against human A549 cells assessed as inhibition of cell viability incubated for 72 hrs by MTT assay; type: functional, cell-based; details: A549, 72 h
In short: (§2)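 A549 cells were exposed to test compounds in an MTT viability assay (5–100 μM for the 48 h and 72 h exposures). IC50 is the mean ± S.D. of single determinations from three independent experiments.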

[3] = molecular target: T1, Prostaglandin E synthase (Homo sapiens); assay: Inhibition of mPGES1 in human A549 cells assessed as reduction in IL-1beta induced PGE2 release incubated for 24 hrs by ELISA; type: cell-based
In short: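 A549 cells were incubated for 24 h at 5 or 10 μM in medium with 1% FBS and 10 ng/mL IL-1β. PGE2 released into the medium was quantified by ELISA against DMSO vehicle-treated cells. Values are mean ± SEM (pg/mL) of two independent experiments.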

A549 [4] = assay: Induction of programmed cell death in human A549 cells assessed as accumulation at subG0/G1 phase at 20 to 30 uM incubated for 48 hrs by propidium iodide staining based flow cytometric analysis relative to control; type: functional
In short: (§3)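 A549 human lung epithelial cancer cells were exposed to compound at several concentrations for 48 or 72 h. DNA was then stained with propidium iodide, and the percentage of cells in each cycle phase was measured by flow cytometry. The hypodiploid subG0/G1 fraction was read as cell death. Values are mean ± SEM of two independent experiments, each run in triplicate.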

Prostaglandin E synthase = molecular target: T2, Prostaglandin E synthase (Homo sapiens, UniProt O14684); assay: Inhibition of mPGES1 in human A549 cells assessed as reduction in IL-1beta induced PGE2 release using PGH2 as substrate preincubated for 15 mins followed by substrate addition and measured after 1 min by RP-UV-HPLC analysis; type: cell-based; in short: as §1
T2 sequence (O14684 whole entry): T1 sequence (whole entry)

A549 [5] = assay: Antiproliferative activity against human A549 cells assessed as inhibition of cell viability incubated for 24 hrs by MTT assay; type: functional, cell-based; details: A549, 24 h; in short: as §2
A549 [6] = assay: Antiproliferative activity against human A549 cells assessed as inhibition of cell viability incubated for 48 hrs by MTT assay; type: functional, cell-based; details: A549, 48 h; in short: as §2
A549 [7] = assay: Induction of programmed cell death in human A549 cells assessed as accumulation at subG0/G1 phase at 20 to 30 uM incubated for 72 hrs by propidium iodide staining based flow cytometric analysis relative to control; type: functional; in short: as §3
A549 [8] = assay: Induction of cell cycle arrest in human A549 cells assessed as accumulation at G2/M phase at 30 uM incubated for 72 hrs by propidium iodide staining based flow cytometric analysis; type: functional
In short: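 A549 cells were treated at several concentrations for 48 or 72 h, then stained for DNA with propidium iodide. Cell-cycle phase percentages were read by flow cytometry. Values are means ± SEM of two independent experiments, each run in triplicate.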

Row | Compound | Activity [1] | pIC50 (A549 [2]) | inhibition [3] | pIC50 (Prostaglandin E synthase) | pIC50 (A549 [5]) | pIC50 (A549 [6]) | further results
1 | Cc1cc(C)c(C(=O)Nc2nc3cc(-c4cccc(CO)c4)ccc3s2)o1 | > 30% |  |  |  |  |  | 
2 | O=C(Nc1nc2cc(-c3cccc(CO)c3)ccc2s1)c1ccccc1Br | > 30% |  |  |  |  |  | 
3 | Cc1cc(C)c(C(=O)Nc2nc3cc(-c4cccc(C(N)=O)c4)ccc3s2)o1 |  |  |  |  |  |  | inhibition [1]: inactive
4 | NC(=O)c1cccc(-c2ccc3sc(NC(=O)c4ccc(F)cc4C(F)(F)F)nc3c2)c1 |  | 4.72 | Dose-dependent effect | 5.77 | 4.01 | 4.30 | Activity (A549 [4]): 6%; Activity (A549 [7]): 7%
5 | Cc1cc(C)c(C(=O)Nc2nc3ccc(-c4cccc(CO)c4)cc3s2)o1 |  | 4.26 | Dose-dependent effect | 5.59 | 4.02 | 4.20 | 
6 | NC(=O)c1cccc(-c2ccc3sc(NC(=O)c4c(Cl)cccc4Cl)nc3c2)c1 |  |  |  |  |  |  | inhibition [1]: inactive
7 | O=C(Nc1nc2cc(-c3cccc(CO)c3)ccc2s1)c1ccc(F)cc1Cl | > 30% |  |  |  |  |  | 
8 | O=C1OC(O)C(c2cc3ccccc3s2)=C1Br (stereo unspecified) |  | 5.04 |  |  | 4.01 | 4.90 | 
9 | O=C(Nc1nc2ccc(-c3cccc(CO)c3)cc2s1)c1ccc(F)cc1Cl |  | 4.55 | Dose-dependent effect | 5.85 | 4.01 | 4.15 | Activity (A549 [4]): inactive; Activity (A549 [7]): inactive
10 | O=C(Nc1nc2cc(-c3cccc(CO)c3)ccc2s1)c1c(Cl)cccc1Cl | > 30% |  |  |  |  |  | 
11 | O=C(Nc1nc2ccc(-c3cccc(CO)c3)cc2s1)c1ccccc1Br |  | 4.74 | Dose-dependent effect | 6.15 | 4.01 | 4.24 | Activity (A549 [8]): Active; Activity (A549 [4]): 5%; Activity (A549 [7]): 18%

Source: ChEMBL document CHEMBL4610110, “Targeting mPGES-1 by a Combinatorial Approach: Identification of the Aminobenzothiazole Scaffold to Suppress PGE2 Levels” (ACS Med Chem Lett, 2020)
